5 molecules from ChEMBL document CHEMBL1128413, “The serotonin 5-HT4 receptor. 1. Design of a new class of agonists and receptor map of the agonist recognition site” (J Med Chem, 1995) can be followed below.

Assay [1] deals with 5-hydroxytryptamine receptor 4 (Cavia porcellus) (UniProt O70528). Put plainly: Compound was evaluated for the relative potency with respect to serotonin against 5-hydroxytryptamine 4 receptor. Type of assay: functional.
Assay [2] shares this target. Put plainly: 5-hydroxytryptamine 4 receptor agonist activity in the guinea pig ileum assay. Type of assay: functional, tissue-based. A digest of the protocol: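 Guinea pig ileum longitudinal muscle strips in tyrode solution with 0.1 μM methysergide. Twitch contractions (2–3 s) evoked by field stimulation with square-wave pulses (0.1 Hz, 2 ms) via platinum electrodes. Once a stable submaximal response is reached, noncumulative concentration–response curves are built for enhancement of twitch. Readouts are pD2 and efficacy relative to 5-HT.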

Assay [3] addresses D(2) dopamine receptor (Bos taurus) (UniProt P20288). As to the kind of experiment: Binding affinity was evaluated by Dopamine receptor D2 binding in the calf striatum by displacing spiperone. It is filed as tissue-based. A digest of the protocol:
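Radioligand displacement with [3H]spiperone on calf striatum membranes; Ki reported.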

Assay [4] deals with T1, Serotonin 3 receptor (5HT3) (Mus musculus) (UniProt Q9JHJ5+P23979).
Assay [5] has as its target D(1A) dopamine receptor (Bos taurus) (UniProt Q95136). The following applies: Striatum.
Assay [6] concerns the target 5-hydroxytryptamine receptor 2A (Rattus norvegicus) (UniProt P14842). As to the kind of experiment: Binding affinity was evaluated by 5-hydroxytryptamine 2A receptor […] in the rat cortex by displacing ketanserin. In outline:
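Radioligand displacement with [3H]ketanserin on rat cortex membranes; Ki reported.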

In assay [7] the target is T2, Serotonin 3 receptor (5HT3) (Mus musculus, UniProt Q9JHJ5+P23979).
T2 sequence (Q9JHJ5 whole entry): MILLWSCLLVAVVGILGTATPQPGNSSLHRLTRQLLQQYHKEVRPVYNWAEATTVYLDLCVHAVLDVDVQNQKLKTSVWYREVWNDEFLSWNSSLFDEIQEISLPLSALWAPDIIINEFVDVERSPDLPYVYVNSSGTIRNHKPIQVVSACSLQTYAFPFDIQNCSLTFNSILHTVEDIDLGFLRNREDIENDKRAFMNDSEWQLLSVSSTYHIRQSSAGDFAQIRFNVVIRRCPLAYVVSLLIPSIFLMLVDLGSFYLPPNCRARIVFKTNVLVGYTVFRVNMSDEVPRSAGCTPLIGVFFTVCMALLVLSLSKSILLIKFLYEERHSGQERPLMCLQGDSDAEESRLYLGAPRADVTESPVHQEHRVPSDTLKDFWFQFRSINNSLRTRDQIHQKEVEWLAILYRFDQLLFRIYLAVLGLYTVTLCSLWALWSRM
T2 sequence (P23979 whole entry): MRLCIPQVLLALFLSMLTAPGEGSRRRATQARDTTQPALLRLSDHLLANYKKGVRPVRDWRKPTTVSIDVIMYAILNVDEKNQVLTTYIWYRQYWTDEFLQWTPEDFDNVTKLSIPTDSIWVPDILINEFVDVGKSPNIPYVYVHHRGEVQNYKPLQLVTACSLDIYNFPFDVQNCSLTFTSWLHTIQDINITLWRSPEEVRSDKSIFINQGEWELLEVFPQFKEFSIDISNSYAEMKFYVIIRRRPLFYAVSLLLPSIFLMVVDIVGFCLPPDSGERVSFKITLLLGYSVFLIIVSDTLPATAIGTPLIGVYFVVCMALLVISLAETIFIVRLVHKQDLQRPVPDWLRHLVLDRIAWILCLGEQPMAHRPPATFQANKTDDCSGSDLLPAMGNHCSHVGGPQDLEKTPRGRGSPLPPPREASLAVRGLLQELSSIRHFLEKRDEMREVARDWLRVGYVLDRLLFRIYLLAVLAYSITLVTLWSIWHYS
Put plainly: Compound was evaluated for the binding affinity at 5- HT3 receptor subtype. It is filed as protein assay. In outline: (§1)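 Radioligand binding to native tissue membranes. Each receptor used its own tissue and [³H]radioligand: 5-HT2A in rat cortex with [³H]ketanserin, 5-HT3 in mouse N1E-115 cells with [³H]tropisetron, α1 in calf cortex with [³H]prazosin, and D2 in calf striatum with [³H]spiperone. Affinity is reported as Ki.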

The target of assay [8] is T3, Alpha-1A adrenergic receptor (Bos taurus) (UniProt P18130).
T3 sequence (whole entry): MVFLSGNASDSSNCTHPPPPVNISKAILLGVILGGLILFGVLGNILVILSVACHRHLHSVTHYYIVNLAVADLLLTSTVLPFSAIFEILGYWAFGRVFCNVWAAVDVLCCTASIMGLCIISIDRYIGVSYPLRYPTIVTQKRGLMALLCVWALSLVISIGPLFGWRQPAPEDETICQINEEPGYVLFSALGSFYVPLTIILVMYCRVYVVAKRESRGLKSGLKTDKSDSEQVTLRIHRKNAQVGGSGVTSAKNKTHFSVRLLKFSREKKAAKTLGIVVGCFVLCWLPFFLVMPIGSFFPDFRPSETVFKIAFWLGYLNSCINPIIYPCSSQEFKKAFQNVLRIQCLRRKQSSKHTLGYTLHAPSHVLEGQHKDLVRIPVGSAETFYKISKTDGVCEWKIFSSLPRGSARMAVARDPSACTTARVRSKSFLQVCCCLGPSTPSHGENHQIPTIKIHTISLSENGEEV
As to the kind of experiment: Binding affinity was evaluated by Alpha-1 adrenergic receptor in calf cortex by displacing prazosin. A digest of the protocol:
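Radioligand displacement with [3H]prazosin on calf cortex membranes; Ki reported.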

In assay [9] the target is D(2) dopamine receptor (Bos taurus, UniProt P20288). As to the kind of experiment: Compound was evaluated for the binding affinity at Dopamine receptor D2. In outline:
as §1

Assay [10] concerns the target T1, Serotonin 3 receptor (5HT3) (Mus musculus). The source holds these as a separate data set.
The target of assay [11] is Serotonin 3 (5-HT3) receptor (Homo sapiens) (UniProt P46098+A5X5Y0+O95264+Q70Z44+Q8WXA8). Put plainly: 5-hydroxytryptamine 3 receptor agonism in the guinea pig ileum by functional 5-HT3 receptor assay. Type of assay: tissue-based. The settings on record: Cavia porcellus, target entry is the homologue from another species. In outline: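 Guinea pig ileum in tyrode solution containing 0.1 μM methysergide. 5-HT3 receptor-mediated contractions recorded isotonically; concentration–response curves built noncumulatively.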

The target in assay [12] is D(1A) dopamine receptor (Bos taurus) (UniProt Q95136). As to the kind of experiment: Binding affinity was evaluated by dopamine receptor D1 […] in the calf striatum by displacing SCH 23390. It is filed as tissue-based. In outline:
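Radioligand displacement with [3H]SCH 23390 on calf striatum membranes; Ki reported.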

For assay [13], the system named is 5-HT1A receptor (Sus scrofa). Put plainly: Binding affinity was evaluated by 5-hydroxytryptamine 1A receptor […] in the pig cortex by displacing 8-OH-DPAT.

Structures are written as SMILES.

D(1A) dopamine receptor (Bos taurus), sequence (Q95136 whole entry): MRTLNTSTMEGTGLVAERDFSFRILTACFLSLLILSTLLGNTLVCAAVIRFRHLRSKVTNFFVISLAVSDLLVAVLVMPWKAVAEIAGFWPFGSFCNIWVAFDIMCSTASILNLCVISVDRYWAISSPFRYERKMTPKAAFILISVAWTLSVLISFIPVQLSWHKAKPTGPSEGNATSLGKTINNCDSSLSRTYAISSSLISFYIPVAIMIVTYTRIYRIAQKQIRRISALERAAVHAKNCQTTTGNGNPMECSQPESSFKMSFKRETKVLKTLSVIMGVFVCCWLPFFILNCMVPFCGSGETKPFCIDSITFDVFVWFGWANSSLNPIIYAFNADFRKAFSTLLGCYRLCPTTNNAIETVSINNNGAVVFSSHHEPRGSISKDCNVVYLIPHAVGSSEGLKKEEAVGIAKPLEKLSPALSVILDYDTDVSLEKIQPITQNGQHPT
D(2) dopamine receptor (Bos taurus), sequence (P20288 whole entry): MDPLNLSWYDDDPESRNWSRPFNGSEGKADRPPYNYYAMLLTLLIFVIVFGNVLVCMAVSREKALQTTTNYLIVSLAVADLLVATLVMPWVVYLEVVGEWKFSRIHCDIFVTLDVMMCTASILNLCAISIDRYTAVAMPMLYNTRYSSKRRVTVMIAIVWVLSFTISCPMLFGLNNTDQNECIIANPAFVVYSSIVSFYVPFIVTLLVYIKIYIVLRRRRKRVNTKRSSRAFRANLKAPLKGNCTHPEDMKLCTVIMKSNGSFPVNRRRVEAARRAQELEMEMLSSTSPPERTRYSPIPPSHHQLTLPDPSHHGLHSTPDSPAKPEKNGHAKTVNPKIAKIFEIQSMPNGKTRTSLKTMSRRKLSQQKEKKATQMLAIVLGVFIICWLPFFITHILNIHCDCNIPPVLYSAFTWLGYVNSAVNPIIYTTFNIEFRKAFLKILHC
5-hydroxytryptamine receptor 4 (Cavia porcellus), sequence (O70528 whole entry): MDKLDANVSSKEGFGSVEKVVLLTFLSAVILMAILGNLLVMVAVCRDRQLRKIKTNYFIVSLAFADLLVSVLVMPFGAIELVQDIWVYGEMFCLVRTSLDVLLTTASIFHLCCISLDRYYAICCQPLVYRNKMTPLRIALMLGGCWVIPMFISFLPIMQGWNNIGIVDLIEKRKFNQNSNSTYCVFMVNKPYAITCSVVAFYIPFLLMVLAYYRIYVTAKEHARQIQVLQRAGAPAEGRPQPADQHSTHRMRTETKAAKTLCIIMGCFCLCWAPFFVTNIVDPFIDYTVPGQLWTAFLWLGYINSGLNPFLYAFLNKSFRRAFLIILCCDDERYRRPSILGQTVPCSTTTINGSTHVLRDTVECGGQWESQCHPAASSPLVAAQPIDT
5-hydroxytryptamine receptor 2A (Rattus norvegicus), sequence (P14842 whole entry): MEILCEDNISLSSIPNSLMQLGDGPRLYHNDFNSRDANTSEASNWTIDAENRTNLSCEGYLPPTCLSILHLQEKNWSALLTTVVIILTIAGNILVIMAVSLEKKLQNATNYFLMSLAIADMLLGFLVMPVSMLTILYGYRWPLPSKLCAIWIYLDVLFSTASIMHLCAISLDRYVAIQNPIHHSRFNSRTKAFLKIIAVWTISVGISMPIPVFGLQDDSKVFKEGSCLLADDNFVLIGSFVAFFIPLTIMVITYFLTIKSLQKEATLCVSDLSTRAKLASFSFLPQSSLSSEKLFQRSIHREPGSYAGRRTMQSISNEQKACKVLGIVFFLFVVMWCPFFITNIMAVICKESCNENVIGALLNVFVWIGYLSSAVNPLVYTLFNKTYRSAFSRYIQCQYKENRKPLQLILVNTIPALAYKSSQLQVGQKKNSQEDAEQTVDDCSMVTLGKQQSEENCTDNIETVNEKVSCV
D(2) dopamine receptor, sequence (P20288 whole entry): as the sequence (P20288 whole entry) above

For `COc1cc(N)c(Cl)cc1C(=O)N[C@H]1CCN(CCCOc2ccc(F)cc2)C[C@H]1OC`, the Potency relative to serotonin in assay [1] amounted to 0.7. In assay [2], this molecule displayed a pD2 of 6. In addition, the pKD in assay [3] came to 6.5; in assay [4] it was 7.2; in assay [5], 5.2.
With `CCN(CC)CCNC(=O)c1cc(Cl)c(N)cc1OC` [METOCLOPRAMIDE], the pKD in assay [6] is 5.4; in assay [8], under 5; in assay [3] it was 7.1; in [10], 6.7; in assay [5] it was under 5. For the same molecule, the Potency relative to serotonin in [1] turned out to be 1. In assay [2], this molecule had a pD2 of 5.6. In addition, the Ki worked out at 200 nM in assay [7] and 80 nM in assay [9].
With `N=C(N)N/N=C/c1c[nH]c2ccc(O)cc12`, the pKD in [6] is 6.6; in assay [8], under 5.5; in assay [3], under 5; in assay [12], 5.4; in assay [13] it was 7.2. Besides, the pD2 is under 5 in [11] and 8.8 in [2]. The Potency relative to serotonin in assay [1] was found to be 1.5.
In assay [1], `NCCc1c[nH]c2ccc(O)cc12` had a Potency relative to serotonin of 1. The pD2 in assay [2] was 8.4.
Take `COc1cc(N)c(Cl)cc1C(=O)N[C@H]1CN2CCC1CC2`: the pKD in assay [6] was under 5; in assay [8], under 5; in assay [3] it was under 5; in assay [4], 9.5; in assay [5], under 5. In [1], this molecule yielded a Potency relative to serotonin of 1.9. In assay [2], the pD2 came out at 6.8.
